Assay results reported in ChEMBL document CHEMBL5335768, “Expanding the knowledge around antitubercular 5-(2-aminothiazol-4-yl)isoxazole-3-carboxamides: Hit-to-lead optimization and release of a novel antitubercular chemotype via scaffold derivatization” (Eur J Med Chem, 2023).
Values after ≈ are worked out from the molar mass of the structure shown. Active and inactive are the calls of the source. The rule behind the calls is not given here.

Columns and labels:
[1] = tested on: Mycobacterium tuberculosis; assay: Antitubercular activity against Mycobacterium tuberculosis H37Rv assessed as inhibition of bacterial growth incubated for 7 days by REMA method; type: functional
Mycobacterium marinum [2] = details: ATCC BAA-535, time 3.0 weeks
[3] = Cytotoxicity against human THP-1 cells assessed as reduction in cell viability measured after 72 hrs by MTT assay; type: toxicity, cell-based
Outline: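 THP-1 monocytes were differentiated to macrophages with PMA 100 ng/mL for 72 h. They were then exposed to compounds at 1, 10, 50 and 100 μM for 72 h, each tested twice. MTT at 1 mg/mL in RPMI with 5% FBS was added for 2 h at 37 °C; formazan was dissolved in DMSO and read at 570 nm. Viability is given as % of control; IC50 from non-linear regression.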

Mycobacterium avium [4] = assay: Antitubercular activity against Mycobacterium avium 11 assessed as inhibition of bacterial growth upto 100 uM measured after 4 days by broth microdilution method; type: functional, organism-based; details: time 4.0 day
Outline: (§1)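 Twofold serial dilutions inoculated at OD600 0.05; incubated at 37 °C, shaking at 110 rpm, for 3 days (M. abscessus Bamboo) or 4 days (M. avium 11). […] Clarithromycin positive control; data representative of two independent replicates.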

[5] = tested on: Mycobacteroides abscessus; assay: Antitubercular activity against Mycobacterium abscessus Bamboo assessed as inhibition of bacterial growth upto 100 uM measured after 3 days by broth microdilution method; type: functional, organism-based; details: time 3.0 day; outline: as §1
[6] = Metabolic stability of the compound in human liver microsomes assessed as parent residual fraction at 1 uM preincubated with NADP+ for 5 mins prior to compound addition by HPCLC-MRM-MS analysis; type: ADME, Microsome; details: read-out: Stability
Outline: (§2)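 Pooled HLM at 1 mg/mL protein in 100 mM PBS pH 7.4 with an NADPH-regenerating mix: G6P 10 mM, NADP+ 2 mM, MgCl2 5 mM, G6PDH 1.5 U/mL (stock concentrations). Pre-incubated 5 min at 37 °C, then compound added to 1 μM final (1% DMSO).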

Mycobacterium marinum [7] = assay: Antitubercular activity against Mycobacterium marinum ATCC BAA-535 assessed as inhibition of bacterial growth measured after 3 weeks by broth microdilution method; type: functional; details: ATCC BAA-535, 504 h
Mycobacterium avium [8] = assay: Antitubercular activity against Mycobacterium avium 11 assessed as inhibition of bacterial growth at 100 uM measured after 4 days by broth microdilution method; type: functional; details: Mycobacterium avium, 11, 96 h, time 4 day
[9] = Half life in human liver microsomes at 1 uM preincubated with NADP+ for 5 mins prior to compound addition by HPLC-MRM-MS analysis; type: ADME, Microsome; outline: as §2
[10] = tested on: Mycobacteroides abscessus; assay: Antitubercular activity against Mycobacterium abscessus Bamboo assessed as inhibition of bacterial growth at 100 uM measured after 3 days by broth microdilution method; type: functional; details: 72 h, time 3 day; outline: as §1
[11] = Mycobacterium tuberculosis, H37Rv, 168 h, time 7 day, read-out: MIC90

Structure (SMILES)	MIC90 [1, 11] [µg/mL]	IC50 at 72 h [3] [µg/mL]	also measured
O=C(Nc1cccc(F)c1)c1cc(C(=O)Nc2nc3ccccc3s2)on1	–	–	MIC90 ([1]; time 7.0 day): inactive; MIC90 (Mycobacterium marinum [2]): inactive
Cc1ccc(Nc2nc(-c3cc(C(=O)Nc4ccccn4)no3)cs2)c(O)c1	> 20	–	–
Cc1ccc(Nc2nc(-c3cc(C(=O)Nc4ccccn4)no3)co2)cc1	2.5 (≈ 6.92 µM)	70.9 (≈ 196 µM)	–
Cc1ccc(Nc2nc(-c3cc(C(=O)Nc4ccccc4C)no3)cs2)cc1	1 (≈ 2.56 µM)	63.7 (≈ 163 µM)	Activity (Mycobacterium avium [4]): inactive; Activity [5]: inactive
O=C(Nc1ccccn1)c1cc(-c2csc(Nc3cc(Cl)c(Cl)c(Cl)c3)n2)on1	> 20	–	remaining at 1 µM [6]: 102%
O=C(Nc1ccccn1)c1cc(-c2csc(Nc3cc(F)cc(F)c3)n2)on1	> 20	–	–
Cc1ccc(Nc2nc(-c3cc(C(=O)Nc4ccncc4)no3)cs2)cc1	1 (≈ 2.65 µM)	29.9 (≈ 79.2 µM)	Activity (Mycobacterium avium [4]): inactive; Activity [5]: inactive
O=C(Nc1ccccc1)c1cc(-c2csc(Nc3cc(Cl)c(Cl)c(Cl)c3)n2)on1	> 20	–	remaining at 1 µM [6]: 101%
Cc1cc(C)cc(Nc2nc(-c3cc(C(=O)Nc4ccccc4)no3)cs2)c1	1 (≈ 2.56 µM)	70.9 (≈ 182 µM)	Activity (Mycobacterium avium [4]): inactive; Activity [5]: inactive
Cc1ccc(Nc2nc(-c3cc(C(=O)Nc4ccc(C)cc4C)no3)cs2)cc1	> 20	–	–
Cc1cc(C)cc(Nc2nc(-c3cc(C(=O)Nc4ccccn4)no3)cs2)c1	> 20	–	–
Cc1ccc(Nc2nc(-c3cc(C(=O)Nc4ccsc4)no3)cs2)cc1	1 (≈ 2.61 µM)	> 100	MIC90 (Mycobacterium marinum [7]): 1 µg/mL (≈ 2.61 µM)
Cc1ccc(Nc2nc(-c3cc(C(=O)Nc4ccccc4O)no3)cs2)cc1	0.5 (≈ 1.27 µM)	53.1 (≈ 135 µM)	–
Cc1ccc(Nc2nc(-c3cc(C(=O)Nc4ccc(F)cc4)no3)cs2)cc1	1 (≈ 2.54 µM)	46.8 (≈ 119 µM)	Activity (Mycobacterium avium [4]): inactive; Activity [5]: inactive
Cc1ccc(Nc2nc(-c3cc(C(=O)Nc4ncc(C)s4)no3)cs2)cc1	> 20	–	–
Cc1ccc(Nc2nc(-c3cc(C(=O)Nc4cccc(C(F)(F)F)c4)no3)cs2)cc1	> 20	–	–

Structure (SMILES)	MIC90 [1, 11] [µg/mL]	IC50 at 72 h [3] [µg/mL]	also measured
O=C(Nc1ccccn1)c1cc(-c2csc(Nc3ccccc3)n2)on1	> 20	–	inhibition at 100 µM (Mycobacterium avium [8]): 50%; t1/2 [9]: 1.1 h; inhibition at 100 µM [10]: 50%
Cc1ccc(Nc2nc(-c3cc(C(=O)Nc4ccccc4)no3)cs2)cc1O	2.5 (≈ 6.37 µM)	> 100	–
Cc1cccc(NC(=O)c2cc(C(=O)Nc3nc4ccccc4s3)on2)c1	–	–	MIC90 ([1]; time 7.0 day): inactive; MIC90 (Mycobacterium marinum [2]): inactive
Cc1ccc(Nc2nc(-c3cc(C(=O)Nc4cc(C)ccn4)no3)cs2)cc1	1 (≈ 2.55 µM)	86.3 (≈ 220 µM)	inhibition at 100 µM (Mycobacterium avium [8]): 50%; inhibition at 100 µM [10]: 50%
Cc1ccc(Nc2nc(-c3cc(C(=O)Nc4cc(C)cc(C)c4)no3)cs2)cc1	> 20	–	–
Cc1ccc(Nc2nc(-c3cc(C(=O)Nc4ccccc4)no3)co2)cc1	1 (≈ 2.77 µM)	> 100	Activity (Mycobacterium avium [4]): inactive; Activity [5]: inactive
COc1ccc2sc(NC(=O)c3cc(C(=O)Nc4cccc(C)c4)no3)nc2c1	–	–	MIC90 ([1]; time 7.0 day): inactive; MIC90 (Mycobacterium marinum [2]): inactive
Cc1ccc(NC(=O)c2cc(-c3csc(Nc4ccc(C)cc4)n3)on2)cc1	1 (≈ 2.56 µM)	47.5 (≈ 122 µM)	–
O=C(Nc1ccccc1)c1cc(-c2csc(Nc3cc(Cl)cc(Cl)c3)n2)on1	> 20	–	–
Cc1ccc(Nc2nc(-c3cc(C(=O)Nc4nccs4)no3)cs2)cc1	> 40	–	–
CN[C@@H]1[C@H](O[C@H]2[C@H](O[C@H]3[C@H](O)[C@@H](O)[C@H](N=C(N)N)[C@@H](O)[C@@H]3N=C(N)N)O[C@@H](C)[C@]2(O)C=O)O[C@@H](CO)[C@H](O)[C@H]1O [STREPTOMYCIN]	0.25 (≈ 0.43 µM)	–	–
Cc1ccc(Nc2nc(-c3cc(C(=O)Nc4cccc(O)c4)no3)cs2)cc1	0.5 (≈ 1.27 µM)	48.7 (≈ 124 µM)	Activity (Mycobacterium avium [4]): inactive; Activity [5]: inactive
Cc1ccc(Nc2nc(-c3cc(C(=O)NCc4cccs4)no3)cs2)cc1	> 20	–	–
Cc1ccc2nc(NC(=O)c3cc(C(=O)Nc4ccccc4)no3)sc2c1	–	–	MIC90 ([1]; time 7.0 day): inactive; MIC90 (Mycobacterium marinum [2]): inactive
Cc1ccc(Nc2nc(-c3cc(C(=O)Nc4cccnc4)no3)cs2)cc1	10 (≈ 26.5 µM)	–	–
Cc1ccc(Nc2nc(-c3cc(C(=O)Nc4ccnnc4)no3)cs2)cc1	> 20	–	–
